Type in all cases: functional, organism-based
Experiment [1] deals with Influenza A virus. The experiment in a line: Antiviral activity against oseltamivir resistant Influenza A virus A/Georgia/20/2006 (H1N1) infected in MDCK cells incubated for 72 hrs by cell protection assay. The essentials:
(§1)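 MDCK cells incubated with test compound and influenza A virus for 72 h. EC50 is the concentration giving 50% cell protection, reported as the mean of N=3. Oseltamivir resistant or sensitive status was assigned by externally validated phenotypic or genetic analysis.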

Experiment [2] has as its system Influenza A virus. Nature of the experiment: Antiviral activity against oseltamivir resistant Influenza A virus A/Texas/12/2007 (H3N2) infected in MDCK cells incubated for 72 hrs by cell protection assay. The essentials: as §1
The test system of experiment [3] is Influenza A virus. Nature of the experiment: Antiviral activity against oseltamivir resistant Influenza A virus A/Texas/48/2009 (H1N1) infected in MDCK cells incubated for 72 hrs by cell protection assay. The essentials: as §1

In general, EC50 refers to the concentration needed to bring the measured effect to its halfway point. Read a high EC50 as weaker potency.

Turning to `CC(C)(C)[C@@H](CC(=O)O)Nc1nc(-c2c[nH]c3ncc(F)cc23)ncc1F`, the figures for the EC50 in experiment [1], in experiment [2] and in experiment [3] were 2 nM, 30 nM and 2 nM, respectively.

Values taken from ChEMBL document CHEMBL5260803, “Discovery of Novel, Orally Bioavailable β-Amino Acid Azaindole Inhibitors of Influenza PB2” (ACS Med Chem Lett, 2017).
